Screens from PubChem BioAssay.
PfG6PD inh = PfG6PD (Plasmodium falciparum) enzyme inhibition | inhibition, % at 20 µM | PfGluPho enzyme, NADPH resazurin-diaphorase fluorescence | hit rate 0.78% among 350,000;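 active = inhibition reaching at least a set limit at 20 µM in the primary screen, cut at about 59% in these data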
HKDC1 inh = HKDC1 (human) hexokinase inhibition. Q2TB90. recombinant HKDC1, G6PDH/diaphorase resazurin coupled fluorescence. inhibition, % at 20 µM. hit rate 0.16% among 340,000. AID 493160;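 active = inhibition above about 35% when tested at 20 µM, limit read from the data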
Target sequence (Q2TB90 whole entry, looked up): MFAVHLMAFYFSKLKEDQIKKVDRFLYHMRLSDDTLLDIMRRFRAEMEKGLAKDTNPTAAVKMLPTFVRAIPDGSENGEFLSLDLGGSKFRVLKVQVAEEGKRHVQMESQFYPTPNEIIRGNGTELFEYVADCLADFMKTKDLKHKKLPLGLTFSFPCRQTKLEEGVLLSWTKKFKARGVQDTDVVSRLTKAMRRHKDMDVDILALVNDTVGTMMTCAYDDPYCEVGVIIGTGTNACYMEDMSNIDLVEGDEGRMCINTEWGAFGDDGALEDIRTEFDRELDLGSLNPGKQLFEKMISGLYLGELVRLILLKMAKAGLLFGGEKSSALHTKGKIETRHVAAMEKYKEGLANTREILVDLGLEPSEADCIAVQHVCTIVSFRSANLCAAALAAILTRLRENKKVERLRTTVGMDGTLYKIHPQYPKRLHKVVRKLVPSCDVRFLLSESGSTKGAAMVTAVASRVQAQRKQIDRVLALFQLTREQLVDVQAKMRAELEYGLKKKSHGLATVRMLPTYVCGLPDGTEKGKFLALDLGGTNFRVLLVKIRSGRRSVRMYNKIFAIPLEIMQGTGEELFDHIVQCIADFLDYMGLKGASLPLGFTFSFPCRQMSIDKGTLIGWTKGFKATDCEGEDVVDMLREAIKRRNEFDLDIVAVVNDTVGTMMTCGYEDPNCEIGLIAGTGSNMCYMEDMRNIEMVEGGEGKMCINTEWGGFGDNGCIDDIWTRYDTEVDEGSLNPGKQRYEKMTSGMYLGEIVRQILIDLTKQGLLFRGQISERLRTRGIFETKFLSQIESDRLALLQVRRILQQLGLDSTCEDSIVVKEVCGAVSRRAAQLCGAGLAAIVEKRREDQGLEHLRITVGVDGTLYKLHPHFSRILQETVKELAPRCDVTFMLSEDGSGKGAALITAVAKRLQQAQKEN
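Assay system: in-house recombinant HK5 (HKDC1) enzyme. Input: HKDC1 at 5 µg/mL. Medium: Tris pH 8.0 buffer with MgCl2, Tween-20, BSA, BME. Dosing: single 20 µM dose. Schedule: 90 min reaction incubation at room temperature, dark. Signal: resazurin-to-resorufin fluorescence via G6PDH and diaphorase coupling, 525/613 nm. Controls: DMSO-enzyme wells negative, buffer-substituted wells positive.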
G6PDH counter = inhibits Leuconostoc G6PDH, flagging false hits in G6PDH-based assays; Purified L. mesenteroides G6PDH, diaphorase/resazurin coupled fluorescence, 45 min; inhibition, % at 5 µM; hit rate 0.12% among 200,000; in the data active = inhibition above about 50%
Diaph inh CS = counter-screen for diaphorase-based assays: diaphorase inhibitors and chemical oxidizers | diaphorase resazurin-to-resorufin fluorescence, NADH, 16 min; bacterial (C. kluyveri) enzyme, not human | inhibition, % at 20 µM | hit rate 0.69% among 190,000 | AID 1217;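 active = primary screen inhibition at 20 µM above a set limit, cut at about 50% in these data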
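System: Bacterial diaphorase enzyme (C. kluyveri) | Incubation: 16-min room-temperature incubation before reading | Benchmarks: No-NADH positive control and DMSO neutral control | Measured by: Resorufin fluorescence 544/590 nm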
HKDC1 act conf = confirmation of human HKDC1 activators; hit rate 14% among 740; shares compounds with HKDC1 inh; inhibition, % at 20 µM; recombinant HKDC1, G6PDH/diaphorase resazurin fluorescence; hits give low values; AID 504708;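 active = inhibition at or below a set negative limit, negative inhibition meaning the enzyme was activated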
Each line names hits and unclear results; the compound was inactive in the other large screens (follow-up assays come after a bar, where shown). Most compounds without a hit are left out; they make up all but 1.3% or so of the library.

CCCCC[n+]1cccc2c3ccccc3ccc21	none
O=C(CSc1ccc2nnc(-c3ccccn3)n2n1)Nc1ccccc1F	none (no result: G6PDH counter, Diaph inh CS)
Cn1c(SCC(=O)Nc2ccc3nc(SCC(=O)N4CCCC4)sc3c2)nnc1-c1ccc(N)cc1	none | HKDC1 act conf inactive
C=CCOc1ccc(CNc2ccc3[nH]c(=O)[nH]c3c2)cc1OCC	none (no result: Diaph inh CS)
Cc1cc(C)cc(-n2c(N)c(C(=O)Nc3c(C)n(C)n(-c4ccccc4)c3=O)c3nc4ccccc4nc32)c1	HKDC1 inh 38.2 | HKDC1 act conf inactive
CC1CCN(C(=O)CCNS(=O)(=O)c2ccc(Br)cc2)CC1	none (no result: G6PDH counter, Diaph inh CS)
CC1(C)C(=O)Nc2ccccc2N1C(=O)COC(=O)c1cc(Cl)cc(Cl)c1	none (no result: G6PDH counter, Diaph inh CS) | HKDC1 act conf -50
CCOC(=O)c1ccc(-c2csc(NC(=O)CN3CCC(C)CC3)n2)cc1	none (no result: G6PDH counter, Diaph inh CS)
N#C/C(=C\c1ccc(N2CCOCC2)o1)c1nc2ccccc2[nH]1	none
CC(=O)Nc1ccc(Nc2ncnc3c2cnn3-c2ccccc2)cc1	none
Cc1ccc(C)c2[nH]c(=O)c(CCNC(=O)c3cc4ccccc4o3)cc12	none
O=[N+]([O-])c1ccc(Sc2nc3ccccc3o2)c([N+](=O)[O-])c1	HKDC1 inh 35 | HKDC1 act conf inactive
O=[N+]([O-])c1cc2c(cc1/C=N/n1c(-c3ccccn3)n[nH]c1=S)OCO2	none
CCC1C/C(=C\c2cccnc2)C(=O)/C(=C/c2cccnc2)C1 (configuration not stated)	HKDC1 inh 35 | HKDC1 act conf inactive
O=Cc1[nH]c2ccccc2c1N(C(=O)CCl)c1ccccc1	HKDC1 inh 35 (no result: G6PDH counter, Diaph inh CS) | HKDC1 act conf inactive
O=C(c1ccc2ncsc2c1)N1CCN(c2cccc(C(F)(F)F)c2)CC1	none (no result: G6PDH counter, Diaph inh CS)
O=C(O)C1Nc2c(O)cc(Cl)c([N+](=O)[O-])c2C2C=CCC12 (configuration not stated)	Diaph inh CS 71.0 | HKDC1 act conf inactive
O=C(CSc1n[nH]c(=O)[nH]c1=O)Nc1ccc2c(c1)C(=O)c1ccccc1C2=O	HKDC1 inh 52 (no result: G6PDH counter, Diaph inh CS) | HKDC1 act conf inactive
O=C(CSc1ccccn1)Nc1ccc2c(c1)C(=O)c1ccccc1C2=O	none
O=C(NC(=S)NNC(=O)c1ccccc1O)c1ccco1	none | HKDC1 act conf inactive
COc1ccc(C(CNC(=O)c2ccc(S(=O)(=O)Nc3ccccc3OC)cc2)N2CCCC2)cc1 (configuration not stated)	none (no result: G6PDH counter, Diaph inh CS)
CCOc1ncccc1C(=O)Nc1ccc(C)c(S(=O)(=O)N2CCCCCC2)c1	none (no result: G6PDH counter, Diaph inh CS)
COc1cc2c(cc1OC)C(c1cc(Br)ccc1F)N(C(=O)CCl)CC2 (configuration not stated)	HKDC1 inh 38 (no result: G6PDH counter, Diaph inh CS) | HKDC1 act conf inactive
O=C(NCc1ccccn1)c1cc(S(=O)(=O)N2CCN(c3ccccc3)CC2)ccc1Cl	HKDC1 inh 73 | HKDC1 act conf inactive
Cc1ccc(S(=O)(=O)Nc2ccc(O)c3ccccc23)c(C)c1	HKDC1 inh 51.8 (no result: G6PDH counter, Diaph inh CS) | HKDC1 act conf inactive
O=C(c1cnn2c(C(F)(F)F)cc(-c3cccs3)nc12)N1CCCC1	none (no result: G6PDH counter, Diaph inh CS)
CC(C)(C)c1ccc(-c2csc(NNC3=NCCCCC3)n2)cc1	none | HKDC1 act conf -39.4
CCOc1ccc(NC(=O)CN(C)C(=O)c2ccc(=O)[nH]c2)cc1OCC	none (no result: G6PDH counter, Diaph inh CS)
CC(C)N1CC=C2C(C#N)=C(N)C(C#N)(C#N)C(c3ccccc3)C2C1 (configuration not stated)	none
O=C(O)c1[nH]c2ccccc2c1C(c1cc(Cl)cc([N+](=O)[O-])c1O)c1c(C(=O)O)[nH]c2ccccc12	HKDC1 inh 38 (no result: G6PDH counter, Diaph inh CS) | HKDC1 act conf inactive
COc1cc(OC)c(C=NNC(=S)NC23CC4CC(CC(C4)C2)C3)c(OC)c1	none (no result: G6PDH counter, Diaph inh CS)
COc1ccc(S(=O)(=O)Nc2ccc(O)c3ccccc23)cc1	HKDC1 inh 45.7 | HKDC1 act conf inactive
COCc1cc(SC2CCCCC2)nc(C)n1	HKDC1 inh 46 | HKDC1 act conf inactive
COc1cccc(-n2c(N)c(C(=O)Nc3c(C)n(C)n(-c4ccccc4)c3=O)c3nc4ccccc4nc32)c1	HKDC1 inh 35.7 (no result: G6PDH counter, Diaph inh CS) | HKDC1 act conf inactive
Oc1cccc(/C=N/Nc2cc(N3CCOCC3)nc(N3CCOCC3)n2)c1	none
O=C1/C(=C/c2cccnc2)CC/C1=C\c1cccnc1	none
COc1ccc(C(=O)/C=C/c2ccsc2)cc1CSCC(=O)O	HKDC1 inh 35.7 (no result: G6PDH counter, Diaph inh CS) | HKDC1 act conf inactive
CCC1=NN2C(=N)/C(=C\c3ccc(OCc4cc(=O)n5nc(CC)sc5n4)c(OC)c3)C(=O)N=C2S1	Diaph inh CS 54 | HKDC1 act conf inactive
CC(=O)Nc1ccc2cc3ccc(NC(C)=O)cc3nc2c1	HKDC1 inh 43 (no result: G6PDH counter, Diaph inh CS) | HKDC1 act conf inactive
